This passage reports inhibition, Activity and IC50 results from ChEMBL document CHEMBL4251745, “The Notch Inhibitors Isolated from Nerium indicum” (J Nat Prod, 2018).

The target in test [1] is Neurogenic locus notch homolog protein 1 (Mus musculus) (UniProt Q01705). Put plainly: Inhibition of doxycycline-induced recombinant mouse N-terminal FLAG-tagged Notch1 (1704 to 2531 residues) activation expressed in human LS174T cells assessed as reduction in Hes5 level at 0.05 to 0.3 uM after 12 hrs by Western blot analysis. It counts as cell-based. In a few lines:
(§1)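 LS174T Notch assay cells at 1 × 10^6 per 6 cm dish, 12 h at 37 °C, then doxycycline 50 ng/mL for 12 h to induce FLAG-Notch1(1704–2531). Switched to fresh medium with compound for 12 h. Lysates probed by western blot with anti-FLAG, anti-cleaved Notch1 (Val1744), anti-HES1 or anti-HES5, β-actin control.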

In test [2] the test system is LS174T. The test is described as follows: Inhibition of doxycycline-induced Notch1 (1704 to 2531 residues) expression in human LS174T cells after 12 hrs by Western blot analysis. It counts as functional, cell-based. In a few lines: as §1
A general note: In western blotting, separated proteins are transferred to a membrane and probed.

For test [3], the system named is HPBALL. Put plainly: Down regulation of Notch1 expression in human HPBALL cells at 0.5 uM after 12 hrs by Western blot analysis. It counts as functional, cell-based.
The target of test [4] is Neurogenic locus notch homolog protein 1 (Mus musculus, UniProt Q01705). The test is described as follows: Inhibition of recombinant mouse N-terminal FLAG-tagged Notch1 (1704 to 2531 residues) expressed in human LS174T cells assessed as reduction in doxycycline-induced NICD expression after 12 hrs by Bright-Glo luciferase reporter gene assay. It counts as cell-based. In short, it runs like this:
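LS174T cells stably carrying a luciferase reporter under 12× RBP-J sites (β-globin promoter), 2 × 10^4 per well. After 12 h, doxycycline 50 ng/mL for 12 h induced Notch1(1704–2531). Then dox-free medium with compound, 0.1% DMSO, 12 h at 37 °C. Read by Bright-Glo luminescence, n = 3, with parallel FMCA viability.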
On the technique in general: Reporter assays use an easily measured gene product as a stand-in for the process of interest.

Test [5] relates to HPBALL. The test is described as follows: Effect on Notch1 mRNA expression in human HPBALL cells at 0.1 to 0.5 uM measured after 12 hrs. It counts as functional, cell-based.
Test [6] concerns the target Neurogenic locus notch homolog protein 1 (Mus musculus) (UniProt Q01705). The test is described as follows: Inhibition of doxycycline-induced recombinant mouse N-terminal FLAG-tagged Notch1 (1704 to 2531 residues) activation expressed in human LS174T cells assessed as reduction in NCID expression after 12 hrs by Western blot analysis. It counts as cell-based. In a few lines:
as §1

Test [7] concerns the target Neurogenic locus notch homolog protein 1 (Homo sapiens) (UniProt P46531). Put plainly: Inhibition of Notch1 in human HPBALL cells assessed as reduction in NICD expression at 0.5 uM after 12 hrs in presence of proteasome inhibitor MG132 by Western blot analysis. It counts as cell-based. In short, it runs like this:
(§2)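 HPB-ALL cells at 1 × 10^6 per 6 cm dish, treated 12 h at 37 °C with compound plus proteasome inhibitor MG132 (18.5 μM). Lysates blotted on PVDF, probed for cleaved Notch1 (Val1744)/NICD with β-actin loading control, ECL detection.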

Test [8] deals with HEK293. Put plainly: Cytotoxicity against HEK293 cells after 72 hrs by fluorescence assay. It counts as cell-based. As to conditions: Homo sapiens, HEK293, 72 h. In short, it runs like this:
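HEK293 cells at 1 × 10^4 per well in DMEM with 10% FBS and penicillin/streptomycin. Pre-incubated 24 h at 37 °C, then medium replaced with fresh medium holding a range of compound concentrations. Exposed 72 h; medium removed and proliferation read by fluorometric microculture cytotoxicity assay (FMCA).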

The target in test [9] is Neurogenic locus notch homolog protein 1 (Mus musculus) (UniProt Q01705). The test is described as follows: Inhibition of doxycycline-induced recombinant mouse N-terminal FLAG-tagged Notch1 (1704 to 2531 residues) activation expressed in human LS174T cells assessed as reduction in Hes1 level at 0.05 to 0.3 uM after 12 hrs by Western blot analysis. It counts as cell-based. In a few lines:
as §1

For test [10] the target is unchanged. Put plainly: Inhibition of doxycycline-induced recombinant mouse N-terminal FLAG-tagged Notch1 (1704 to 2531 residues) activation expressed in human LS174T cells assessed as reduction in NCID expression at 0.5 uM after 12 hrs in presence of proteasome inhibitor MG132 by Western blot analysis. It counts as cell-based.
Test [11] concerns the target Neurogenic locus notch homolog protein 1 (Homo sapiens) (UniProt P46531). The test is described as follows: Inhibition of Notch1 in human HPBALL cells assessed as reduction in NICD expression after 72 hrs by Western blot analysis. It counts as cell-based. In a few lines: (§3)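 HPB-ALL cells at 5 × 10^5 per 6 cm dish in RPMI-1640/10% FBS containing a range of compound concentrations, 72 h at 37 °C. Lysates run on SDS-PAGE and PVDF; probed with anti-HES1 or anti-cleaved Notch1 (Val1744) for NICD, β-actin control, ECL read-out.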

The subject of test [12] is HPBALL. The test is described as follows: Cytotoxicity against human HPBALL cells after 72 hrs by alamar blue dye based fluorescence assay. It counts as functional, cell-based. In a few lines: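 HPB-ALL T-ALL cells at 1 × 10^4 per well in RPMI-1640 with 10% FBS and penicillin/streptomycin. Compound added at seeding over a concentration range; 72 h at 37 °C. AlamarBlue then added for 4 h and fluorescence read to give viability.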

The target of test [13] is Neurogenic locus notch homolog protein 1 (Homo sapiens) (UniProt P46531). Put plainly: Inhibition of Notch1 in human HPBALL cells assessed as reduction in HES1 expression after 72 hrs by Western blot analysis. It counts as cell-based. In short, it runs like this: as §3
Neurogenic locus notch homolog protein 1 (Homo sapiens), sequence (P46531 whole entry): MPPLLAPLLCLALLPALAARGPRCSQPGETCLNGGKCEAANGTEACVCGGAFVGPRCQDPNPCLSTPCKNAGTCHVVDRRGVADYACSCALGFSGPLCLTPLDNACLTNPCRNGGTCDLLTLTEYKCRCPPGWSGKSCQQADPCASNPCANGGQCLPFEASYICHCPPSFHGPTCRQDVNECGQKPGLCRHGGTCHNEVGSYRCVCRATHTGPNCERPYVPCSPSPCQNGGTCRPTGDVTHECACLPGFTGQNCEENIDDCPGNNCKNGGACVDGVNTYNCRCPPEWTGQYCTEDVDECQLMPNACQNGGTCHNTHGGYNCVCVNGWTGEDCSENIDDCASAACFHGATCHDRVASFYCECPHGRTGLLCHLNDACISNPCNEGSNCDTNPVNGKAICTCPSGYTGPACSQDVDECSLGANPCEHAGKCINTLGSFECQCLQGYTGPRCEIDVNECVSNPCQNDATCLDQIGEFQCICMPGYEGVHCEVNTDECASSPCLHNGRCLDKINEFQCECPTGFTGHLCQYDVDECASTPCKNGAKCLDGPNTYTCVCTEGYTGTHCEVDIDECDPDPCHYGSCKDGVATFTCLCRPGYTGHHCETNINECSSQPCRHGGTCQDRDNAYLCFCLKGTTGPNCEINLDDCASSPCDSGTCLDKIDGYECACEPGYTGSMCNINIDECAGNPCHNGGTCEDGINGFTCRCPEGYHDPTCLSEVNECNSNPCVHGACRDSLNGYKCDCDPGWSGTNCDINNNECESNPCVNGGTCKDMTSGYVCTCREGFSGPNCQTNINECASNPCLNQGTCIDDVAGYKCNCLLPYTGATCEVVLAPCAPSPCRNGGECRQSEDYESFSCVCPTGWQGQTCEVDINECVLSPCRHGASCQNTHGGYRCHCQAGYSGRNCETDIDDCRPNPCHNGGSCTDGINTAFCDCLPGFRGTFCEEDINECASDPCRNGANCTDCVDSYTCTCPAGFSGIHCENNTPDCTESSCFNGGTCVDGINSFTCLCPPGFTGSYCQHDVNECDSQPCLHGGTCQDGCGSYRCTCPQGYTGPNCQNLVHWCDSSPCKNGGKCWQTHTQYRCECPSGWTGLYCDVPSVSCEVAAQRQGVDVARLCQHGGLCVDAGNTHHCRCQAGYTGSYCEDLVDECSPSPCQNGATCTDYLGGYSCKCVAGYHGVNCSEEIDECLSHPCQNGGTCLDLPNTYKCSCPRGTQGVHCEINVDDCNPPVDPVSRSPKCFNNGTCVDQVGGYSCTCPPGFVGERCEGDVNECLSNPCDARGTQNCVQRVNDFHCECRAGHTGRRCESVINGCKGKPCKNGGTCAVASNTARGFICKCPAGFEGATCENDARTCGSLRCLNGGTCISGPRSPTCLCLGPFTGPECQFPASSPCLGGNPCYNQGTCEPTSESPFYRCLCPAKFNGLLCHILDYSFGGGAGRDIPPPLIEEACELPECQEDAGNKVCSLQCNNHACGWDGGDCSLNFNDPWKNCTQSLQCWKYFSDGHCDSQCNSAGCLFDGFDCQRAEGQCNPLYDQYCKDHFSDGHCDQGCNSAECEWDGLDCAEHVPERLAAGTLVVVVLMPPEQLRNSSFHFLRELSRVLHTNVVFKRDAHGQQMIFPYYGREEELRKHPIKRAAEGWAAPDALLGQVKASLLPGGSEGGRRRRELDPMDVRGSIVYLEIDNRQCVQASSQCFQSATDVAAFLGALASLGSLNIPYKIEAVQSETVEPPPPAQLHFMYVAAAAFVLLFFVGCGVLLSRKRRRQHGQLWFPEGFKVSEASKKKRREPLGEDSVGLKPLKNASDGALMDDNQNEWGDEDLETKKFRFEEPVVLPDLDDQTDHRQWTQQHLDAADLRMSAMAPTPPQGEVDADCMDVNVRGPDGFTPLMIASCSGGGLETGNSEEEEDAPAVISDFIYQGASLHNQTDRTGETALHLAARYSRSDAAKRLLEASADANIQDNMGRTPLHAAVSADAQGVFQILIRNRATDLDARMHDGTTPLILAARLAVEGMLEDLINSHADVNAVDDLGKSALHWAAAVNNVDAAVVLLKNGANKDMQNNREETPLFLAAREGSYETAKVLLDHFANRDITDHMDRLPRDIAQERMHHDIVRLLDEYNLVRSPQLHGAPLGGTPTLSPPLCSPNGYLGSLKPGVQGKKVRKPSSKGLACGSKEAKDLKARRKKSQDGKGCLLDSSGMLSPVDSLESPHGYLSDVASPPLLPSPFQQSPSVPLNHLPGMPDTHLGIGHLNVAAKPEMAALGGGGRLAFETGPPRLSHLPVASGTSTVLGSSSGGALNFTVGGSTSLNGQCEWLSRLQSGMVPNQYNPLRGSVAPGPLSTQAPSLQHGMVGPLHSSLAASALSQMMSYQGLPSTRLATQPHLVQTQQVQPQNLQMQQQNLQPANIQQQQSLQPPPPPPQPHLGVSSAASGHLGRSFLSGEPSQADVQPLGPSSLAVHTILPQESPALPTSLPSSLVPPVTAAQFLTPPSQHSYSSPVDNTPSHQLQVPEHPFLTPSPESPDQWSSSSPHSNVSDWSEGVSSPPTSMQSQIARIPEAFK
Test [14] has the same target. Put plainly: Inhibition of Notch1 in human HPBALL cells assessed as reduction in NICD expression at 0.5 uM after 12 hrs by Western blot analysis. It counts as cell-based.
The subject of test [15] is HPBALL. The test is described as follows: Down regulation of Notch1 expression in human HPBALL cells at 0.5 uM after 12 hrs in presence of proteasome inhibitor MG132 by Western blot analysis. It counts as functional, cell-based. In a few lines:
as §2

Active and inactive are the calls of the source. No cut-off for these calls is given here.

Neurogenic locus notch homolog protein 1, sequence (Q01705 whole entry, the tested form may be a part): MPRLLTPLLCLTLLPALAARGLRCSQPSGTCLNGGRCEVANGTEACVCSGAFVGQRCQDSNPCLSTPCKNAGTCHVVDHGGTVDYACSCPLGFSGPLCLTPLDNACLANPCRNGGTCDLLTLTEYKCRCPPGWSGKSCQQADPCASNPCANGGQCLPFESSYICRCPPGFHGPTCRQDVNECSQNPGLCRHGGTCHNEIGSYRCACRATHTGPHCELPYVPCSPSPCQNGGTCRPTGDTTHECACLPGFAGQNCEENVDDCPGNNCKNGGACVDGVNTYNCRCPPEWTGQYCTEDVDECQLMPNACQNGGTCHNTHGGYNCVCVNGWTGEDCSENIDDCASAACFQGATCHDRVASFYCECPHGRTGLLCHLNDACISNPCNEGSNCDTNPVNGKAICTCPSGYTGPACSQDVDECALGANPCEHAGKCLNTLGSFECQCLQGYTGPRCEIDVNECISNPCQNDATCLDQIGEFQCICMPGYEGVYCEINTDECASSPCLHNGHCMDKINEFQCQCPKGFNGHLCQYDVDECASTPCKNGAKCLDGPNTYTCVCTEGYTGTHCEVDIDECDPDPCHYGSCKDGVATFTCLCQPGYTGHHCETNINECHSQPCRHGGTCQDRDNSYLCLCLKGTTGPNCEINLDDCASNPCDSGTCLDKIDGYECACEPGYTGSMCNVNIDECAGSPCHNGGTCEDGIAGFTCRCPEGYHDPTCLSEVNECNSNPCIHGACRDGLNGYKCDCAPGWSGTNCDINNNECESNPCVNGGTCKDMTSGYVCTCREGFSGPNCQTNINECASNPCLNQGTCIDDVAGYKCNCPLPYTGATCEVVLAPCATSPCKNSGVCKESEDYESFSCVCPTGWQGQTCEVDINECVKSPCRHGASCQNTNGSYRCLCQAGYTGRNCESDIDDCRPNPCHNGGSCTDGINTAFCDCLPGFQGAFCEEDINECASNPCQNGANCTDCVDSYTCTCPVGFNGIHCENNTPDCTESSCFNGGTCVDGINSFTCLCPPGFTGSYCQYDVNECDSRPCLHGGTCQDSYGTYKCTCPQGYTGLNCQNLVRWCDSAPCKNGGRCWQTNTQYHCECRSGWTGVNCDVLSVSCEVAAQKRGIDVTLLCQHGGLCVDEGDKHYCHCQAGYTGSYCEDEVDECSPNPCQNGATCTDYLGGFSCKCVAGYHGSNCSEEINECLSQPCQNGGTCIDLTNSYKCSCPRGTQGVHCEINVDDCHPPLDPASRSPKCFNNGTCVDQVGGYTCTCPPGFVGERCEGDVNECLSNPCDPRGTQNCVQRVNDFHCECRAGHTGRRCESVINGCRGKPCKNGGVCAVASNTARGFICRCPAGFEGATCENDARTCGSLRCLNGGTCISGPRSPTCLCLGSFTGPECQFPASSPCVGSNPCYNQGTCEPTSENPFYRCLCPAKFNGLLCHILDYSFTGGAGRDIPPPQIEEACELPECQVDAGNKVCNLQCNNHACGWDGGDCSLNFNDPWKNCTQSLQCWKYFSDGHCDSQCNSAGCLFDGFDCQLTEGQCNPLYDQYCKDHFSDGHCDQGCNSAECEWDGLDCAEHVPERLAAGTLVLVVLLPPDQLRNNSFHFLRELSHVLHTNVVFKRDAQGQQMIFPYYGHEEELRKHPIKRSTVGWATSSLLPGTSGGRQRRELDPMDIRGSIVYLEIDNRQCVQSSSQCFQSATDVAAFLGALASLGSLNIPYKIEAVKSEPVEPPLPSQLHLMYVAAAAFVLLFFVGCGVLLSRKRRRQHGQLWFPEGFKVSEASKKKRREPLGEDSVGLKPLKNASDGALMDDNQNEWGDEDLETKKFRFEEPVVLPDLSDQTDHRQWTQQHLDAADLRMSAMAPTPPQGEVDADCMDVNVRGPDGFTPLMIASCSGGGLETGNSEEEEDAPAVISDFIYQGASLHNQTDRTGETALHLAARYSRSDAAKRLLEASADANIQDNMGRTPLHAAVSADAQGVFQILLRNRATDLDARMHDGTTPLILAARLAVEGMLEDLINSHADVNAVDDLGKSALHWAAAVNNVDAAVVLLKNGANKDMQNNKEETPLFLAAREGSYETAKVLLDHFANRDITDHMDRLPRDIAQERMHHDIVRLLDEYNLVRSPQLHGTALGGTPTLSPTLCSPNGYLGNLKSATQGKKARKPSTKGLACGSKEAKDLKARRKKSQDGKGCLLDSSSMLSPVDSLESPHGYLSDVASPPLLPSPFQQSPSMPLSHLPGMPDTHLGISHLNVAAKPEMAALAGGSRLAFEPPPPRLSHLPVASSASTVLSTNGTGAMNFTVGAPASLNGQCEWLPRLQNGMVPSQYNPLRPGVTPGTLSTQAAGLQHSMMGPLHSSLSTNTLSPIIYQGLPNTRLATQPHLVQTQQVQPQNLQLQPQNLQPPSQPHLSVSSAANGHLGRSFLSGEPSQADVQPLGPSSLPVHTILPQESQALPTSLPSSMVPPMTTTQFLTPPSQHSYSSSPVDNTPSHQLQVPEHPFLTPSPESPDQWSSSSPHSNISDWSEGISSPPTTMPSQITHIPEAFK
Neurogenic locus notch homolog protein 1 (Mus musculus), sequence (Q01705 whole entry, the tested form may be a part): as above

Take `CO[C@H]1C[C@H](O[C@H]2CC[C@@]3(C)[C@H](CC[C@@H]4[C@@H]3CC[C@]3(C)[C@@H](C5=CC(=O)OC5)[C@@H](OC(C)=O)C[C@]43O)C2)O[C@@H](C)[C@@H]1O` [OLEANDRIN]: the inhibition result in [1], in test [9] and in test [14] was “Active” in each case. For the same compound, the inhibition result in [2], in [6], in test [11] and in test [13] was “Dose-dependent effect” each time. In addition, the result in test [3] and in [15] was Active. The 50% inhibitory concentration (IC50) – broadly, the concentration at which inhibition is half-maximal – in [4] (read-out: IC50) was 0.12 µM; in [8], 0.028 µM; in test [12] it was 0.014 µM. Also, the result in test [5] was inactive. The inhibition entry in test [7] and in test [10] was “inactive” in each case.

As to `CO[C@@H]1C[C@H](O[C@H]2CC[C@@]3(C)[C@H](CC[C@]4(O)[C@@H]3CC[C@]3(C)[C@@H](C5=CC(=O)OC5)CC[C@@]34O)C2)O[C@H](C)[C@@H]1O`, the IC50 result in [4] (ls174t) is “Not Active”.

For `CO[C@H]1C[C@H](O[C@H]2CC[C@@]3(C)[C@H](CC[C@@H]4[C@@H]3CC[C@]3(C)[C@@H](C5=CC(=O)OC5)CC[C@]43O)C2)O[C@@H](O)[C@@H]1O`, in [4] (read-out: IC50), the IC50 was 2.7 µM.

As to `CO[C@@H]1C[C@H](O[C@H]2CC[C@@]3(C)[C@H](CC[C@@H]4[C@@H]3CC[C@]3(C)C(C5=CC(=O)OC5)=CC[C@]43O)C2)O[C@H](C)[C@@H]1O`, in test [4] (ls174t), the IC50 result is reported as “Not Active”.

With `CO[C@@H]1C[C@H](O[C@H]2CC[C@@]3(C)[C@H](CC[C@@H]4[C@@H]3CC[C@]3(C)[C@@H](C5=CC(=O)OC5)CC[C@]43O)C2)O[C@H](C)[C@@H]1O`, the 50% inhibitory concentration (IC50) in test [4] (read-out: IC50) stood at 4.2 µM.

In the case of `C[C@]12CC[C@H](O)C[C@H]1CC[C@@H]1[C@@H]2CC[C@]2(C)[C@@H](C3=CC(=O)OC3)CC[C@]12O` [DIGITOXIGENIN], in [4] (ls174t), the IC50 entry is “Not Active”.

In the case of `CO[C@H]1C[C@H](O[C@H]2CC[C@@]3(C)[C@H](CC[C@@H]4[C@@H]3CC[C@]3(C)[C@@H](C5=CC(=O)OC5)[C@@H](O)C[C@]43O)C2)O[C@@H](C)[C@@H]1O`, the IC50 in test [4] (read-out: IC50) turned out to be 2.5 µM.

Take `CO[C@@H]1C[C@H](O[C@H]2CC[C@@]3(C)[C@H](CC[C@@H]4[C@@H]3CC[C@]3(C)[C@@H](C5=CC(=O)OC5)[C@@H](OC(C)=O)C[C@]43O)C2)O[C@H](C)[C@@H]1O`: the concentration for half-maximal inhibition (IC50) in test [4] (read-out: IC50) amounted to 2.7 µM.
